The nature of series [1]: Peptide association with chondroitin sulfate. The class given is physicochemical. As to conditions: for Decrease in peptides associated per disaccharide / Percent Decrease in total peptide associated/GAG: with CS, before vs after 1 M NaCl and 8 M urea wash. A digest of the protocol:
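Chondroitin sulfate (10 mg/mL) reacted overnight at pH 4.5 with peptide (theoretical 16% disaccharide substitution) in 0.1 M MES/8 M urea/0.2 wt% NaCl, with EDC 0.5:1 per disaccharide or without EDC. Stopped at pH 8.5, tangential-flow filtered (10 kDa). Agitated 30 min in 1 M NaCl/8 M urea, spin-filtered (10 kDa) and water-exchanged three times. Peptide measured by A280 against standard curves, before and after wash.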

The nature of series [2]: Circular dichroism secondary structure of GQLY variants. As to conditions: 1 mg/mL, pH 8.5 sodium borate buffer; for Antiparallel / Helix / Others / Parallel / Turn: CD far-UV 190-250 nm, BESTSEL; for Structure difference between variants by CD: SRR-hyd vs GSG-hyd. The series is classed as physicochemical. In a few lines:
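Peptides at 1 mg/mL in pH 8.5 sodium borate buffer, quartz cell. Far-UV spectra 190–250 nm, baseline-corrected. Secondary-structure fractions fitted by least squares at each wavelength point, separating antiparallel β-sheet by twist angle and regular from distorted α-helix.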

For another series, the system named is collagen. The note with it: ref unpublished studies; cited from earlier work.
Series [3] can be described thus: SRR-hyd conjugation to GAG backbones. The class given is physicochemical. As to conditions: following salt washing. In a few lines: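 Heparin, hyaluronic acid, chondroitin sulfate or dermatan sulfate (10 mg/mL) coupled to peptide with EDC (0.5:1 per disaccharide) in 0.1 M MES/8 M urea/0.2 wt% NaCl, pH 4.5, overnight. Quenched at pH 8.5, purified by tangential flow over a 10 kDa membrane, lyophilised. Peptide content from 280 nm absorbance using peptide standard curves, expressed per disaccharide (GAG mass divided by disaccharide mass).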

In a further series the test system is platelet binding. As to conditions: ref Biran & Pond, 2017; Linhardt et al., 2008; cited from earlier work.
Series [4] deals with platelet adhesion to immobilized fibrillar collagen. Description: Inhibition of platelet adhesion to immobilized fibrillar collagen under flow. The note with it: even at high concentrations; human whole blood, 1000 s−1. The series is classed as cell-based. In a few lines:
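Flow channels coated with fibrillar type I collagen (100 μg/mL, 1 h, room temperature) and PBS-washed. Channels pre-incubated 1 h with test compound, or with its heparin or peptide component alone, at increasing concentrations, then flushed. Citrated human whole blood, pooled and used within 3 h, stained with Calcein-AM 30 min at 37 °C. Conjugate added to blood, perfused at 1000 s−1. Adherent platelets imaged by fluorescence and normalised to untreated control.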

The values that follow come from article PMC11178347 (Proteoglycan research, 2023).

Entries after “also recorded” stand apart in the source; their conditions may differ. Ends that are not written are not given here.

With GQLYKSILYGSGSGSRR-NH2, the “Peptide association with CS, without EDC” value in series [1] (absence of EDC, initial 10 kDa purification) was “equivalent”. Moreover, the “Decrease in peptides associated per disaccharide” value (“Decrease … per disaccharide” for short) in series [1] is recorded as 5.7%.

In series [2], GQLYKSILYGSGSG-hydrazide registered an Antiparallel of 25.6, a Helix of 6.2, an Others of 53.9 and a Parallel of 0. For the same substance, in series [2], the Turn is given as 14.3 and the “Structure difference between variants by CD” value is “minimal difference in their structure”. Moreover, in series [1], the “Decrease … per disaccharide” value was 1.1% and the “Percent Decrease in total peptide associated/GAG” value is 15%.

As to GQLYKSILY, the Collagen binding result in the series with collagen is listed as “also binding to collagen”.

In series [2], GQLYKSILYGSGSGSRR-hydrazide registered an Antiparallel of 21.8, a Helix of 5.5, an Others of 59.2 and a Parallel of 0. In addition, in series [2], the Turn is recorded as 13.5 and the “Structure difference between variants by CD” value is “minimal difference in their structure”. The “Peptide association with CS, with EDC” value in series [1] (after EDC reaction, initial 10 kDa purification) is recorded as “significantly more peptide association when using the SRR-hyd variant compared to the GSG-hyd variant; also recorded: more SRR-hyd associated with CS compared to the SRR-amide variant”. Moreover, in series [1], the “Decrease … per disaccharide” value is reported as 5.2% and the “Percent Decrease in total peptide associated/GAG” value amounted to 32%.

For hyaluronic acid [HA], in series [3], the “GQLY (SRR-hyd) conjugation supported by the GAG backbone” value (from here on “GQLY (SRR-hyd) conjugation supported”) was “least”.

On to dermatan sulfate [DS], for which the “GQLY (SRR-hyd) conjugation supported” value in series [3] is “same intermediate level of GQLY conjugation”.

Regarding heparin, in series [3], the “GQLY (SRR-hyd) conjugation supported” value is listed as “greatest GQLY conjugation”. In addition, the Platelet binding suppression result with platelet binding is “known to suppress platelet binding”. Besides, the “Platelet inhibition, in words” value in series [4] is listed as “no significant platelet inhibition”.

Turning to chondroitin sulfate [CS], the “GQLY (SRR-hyd) conjugation supported” value in series [3] was “same intermediate level of GQLY conjugation”.
